S1P4 antagonist = blocks the human S1P4 receptor. O95977. S1P4-expressing cells, antagonist mode, reporter read-out. inhibition, % at 4.98 µM. 220,000 tested, 0.26% active. AID 1510; in the data active means inhibition above about 29%
Lmaj promast = Leishmania major promastigote growth inhibition. Leishmania major promastigotes, resazurin fluorescence viability. inhibition, % at 10 µM. 200,000 tested, 9% active. AID 1063; in the data active means inhibition above about 50%;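 further: promastigotes grown with compound for 44 hours at 28 °C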
S1P4 ag = human S1P4 receptor agonism | activation, % at 4.98 µM | 220,000 tested, 0.35% active | O95977 | S1P4-expressing cell line, agonist reporter assay | AID 1509; in the data active means activation above about 11%
S1P3 antag = S1P3 (human) receptor antagonism. CHO S1P3 NFAT-BLA reporter, FRET fluorescence, antagonist mode. inhibition, % at 4.98 µM. 170,000 tested, 0.27% active. Q99500. AID 485;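 active means inhibition above the plate cutoff, the mean inhibition of test wells on that plate plus 3 SD, cut at about 28% in these data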;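 further: cells challenged with S1P at its EC80 of 0.8 µM; blue over green emission ratio from cleaved BLA substrate after 4 h stimulation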
Mdm2 ligase inh = inhibitors of human Mdm2 E3 ubiquitin ligase | Q00987 | cell-based MDM2 ubiquitination luciferase reporter, 2 h; 0 = plate control, 100 = twice control, blank-subtracted | signal enhancement, % at 5 µM | 210,000 tested, 0.11% active;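 active means signal enhancement of 30% or more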;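 further: luminescence tracks abundance of the self-degrading MDM2-luciferase fusion protein; higher signal means inhibition of MDM2 E3 ligase activity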
Target sequence (Q00987 whole entry, looked up, the tested form may be a part): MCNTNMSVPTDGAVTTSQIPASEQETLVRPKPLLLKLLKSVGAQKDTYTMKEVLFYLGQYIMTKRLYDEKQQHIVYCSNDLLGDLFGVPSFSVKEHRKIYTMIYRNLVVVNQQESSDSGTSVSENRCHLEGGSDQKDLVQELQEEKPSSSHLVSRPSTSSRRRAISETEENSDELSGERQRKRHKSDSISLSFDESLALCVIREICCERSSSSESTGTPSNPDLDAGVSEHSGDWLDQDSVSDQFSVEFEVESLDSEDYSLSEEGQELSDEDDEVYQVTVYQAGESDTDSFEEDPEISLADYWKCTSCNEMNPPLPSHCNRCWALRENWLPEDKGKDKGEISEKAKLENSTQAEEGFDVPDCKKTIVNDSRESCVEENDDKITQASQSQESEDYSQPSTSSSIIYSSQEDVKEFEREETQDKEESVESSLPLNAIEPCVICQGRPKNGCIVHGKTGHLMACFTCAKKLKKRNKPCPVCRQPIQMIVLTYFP
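Test system: stable mammalian line carrying autodegrading MDM2–luciferase fusion reporter; quantity: 2000 cells in each well; times: 4 h cell settling then 2 h compound exposure, 37 °C; detection: luminescence with SteadyLite reagent, 15 min at room temperature; evaluation: percent signal gain over controls, blank-subtracted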
Each line names hits and unclear results; the compound was inactive in the other large screens. Shown is part of a subset that was picked to be rich in hits.

CCOc1ccc(C(C)=O)cc1CSc1nnnn1-c1ccc(O)cc1	Lmaj promast 60
Cc1ccc(NC(=S)NC2CCCC2)cc1C	none
CCN1CCN(CCOc2ccc(Cl)cc2)CC1	Lmaj promast 78
CC(=O)c1cc2c(cc1N/C(=N/S(=O)(=O)c1ccc(C)cc1)c1ccc(Cl)cc1)OCO2	none
Cn1c(-c2ccc(F)cc2)cnc1NCc1cc2c(cc1[N+](=O)[O-])OCO2	Lmaj promast 99
CCc1ccccc1NC(=S)NC1CC2CCC(C1)N2Cc1ccc(F)cc1 (stereo not given)	Lmaj promast 95
CCOc1ccc2cc(/C=C/C(=O)c3ccco3)c(Cl)nc2c1	Lmaj promast 64.1 (no result: S1P3 antag, Mdm2 ligase inh)
CCCCOc1ccc(C(=O)C(CN2CCOCC2)c2ccccc2)cc1 (stereo not given)	Lmaj promast 101 (no result: S1P3 antag)
COc1ccc(OC)c(-n2c(SCC(N)=O)nnc2-c2c[nH]c3ccccc23)c1	none
CC(/C=N/NC(=O)CSc1n[nH]c(=O)[nH]c1=O)=C\c1ccccc1	none (no result: Lmaj promast)
CC(C)(C)N(Cc1ccccc1)C(=O)CCc1ccccc1	none
COc1cc(CNCc2ccccn2)ccc1OCC(=O)NC(C)(C)C	none
Cc1ccc(S(=O)(=O)NCC2(c3ccccc3)CCOCC2)cc1	none
O=C(Nc1ccc(N2CCOCC2)nc1)c1cccs1	none
CCOc1ccc(N2C(=O)CC(Sc3nc(-c4cccs4)cc(C(F)(F)F)c3C#N)C2=O)cc1 (stereo not given)	Lmaj promast 55 (no result: S1P3 antag)
Fc1ccc(CN2CCCN(Cc3nc(-c4ccc5c(c4)OCO5)no3)CC2)cc1	Lmaj promast 95
COC(=O)c1c(-c2ccccc2Cl)noc1/C=C/N(C)C	Mdm2 ligase inh 42
COc1ccc(/C=C/CN2CCN(Cc3ccc(F)cc3)C(CCO)C2)cc1 (stereo not given)	Lmaj promast 68.0
Nc1n[nH]c(-c2ccccc2)n1	none (no result: S1P3 antag)
CC1=CC(C)C2COC(c3ccc[n+](C)c3)C1C2C (stereo not given)	none
CCOC(=O)C1(CCCc2ccccc2)CCN(C(=O)CN2C(=O)CSC2=O)CC1	none
C[C@H](CO)NC(=O)[C@H](C)[C@H]1C[C@]1(C)[C@H](NC(=O)OCc1ccccc1)c1ccccc1	none (no result: Mdm2 ligase inh)
CCOc1cccc(CNCc2cccnc2)c1OCc1ccccc1	none
COC(=O)c1cc(C(=O)Nc2ccc(S(=O)(=O)NC(C)(C)C)cc2)cc([N+](=O)[O-])c1	Lmaj promast 99
O=C(Cc1ccc(Cl)cc1Cl)Nc1cccc(S(=O)(=O)Nc2ccccc2F)c1	Lmaj promast 75
Cc1ccc(CN2CCC(c3cc(-c4cccs4)n[nH]3)CC2)cc1	Lmaj promast 94.1
COc1ccc(-c2cc(C(F)(F)F)n3nc(C(=O)NCCN4CCOCC4)cc3n2)cc1	none
C/C(=C\c1ccccc1)C(=O)NCCCn1ccnc1	none
C/C(CCC1CC(C)OC1=O)=N/Nc1nc(-c2ccccc2)cs1 (stereo not given)	Lmaj promast 76
Cc1cccc(S(=O)(=O)c2c(N)n(/N=C/c3cccnc3)c3nc4ccccc4nc23)c1	none
OCCN1CCN(C(=S)Nc2cccc(C(F)(F)F)c2)CC1	none (no result: Lmaj promast, Mdm2 ligase inh)
OC(COc1cccc2ccccc12)CN1CCN(c2cccc(Cl)c2)CC1 (stereo not given)	none (no result: Lmaj promast, Mdm2 ligase inh)
Nc1c(C(=O)NC2CC2)c2nc3ccccc3nc2n1-c1ccc2c(c1)OCO2	Lmaj promast 97.1 (no result: Mdm2 ligase inh)
CCC(=O)N1CCc2cc(Br)cc(S(=O)(=O)NCC3CCCO3)c21 (stereo not given)	none (no result: S1P3 antag)
CC(C(=O)NCCC1=CCCCC1)c1ccc([N+](=O)[O-])cc1 (stereo not given)	none
Cc1ccc2c(c1)c1c(n2CC(O)CNC(C)(C)C)CCCC1 (stereo not given)	Lmaj promast 81.6 (no result: S1P3 antag)
CC1CCC(C(C)C)C(OC(=O)Cn2c(-c3ccc(Br)cc3)[n+](C)c3ccccc32)C1 (stereo not given)	Lmaj promast 100
C=C(C)C(=O)Nc1cccc(C2=NOC3(C2)C[C@@H](C(N)=O)N(C(=O)CC(c2ccccc2)c2ccccc2)C3)c1 (stereo not given in full)	none (no result: S1P4 antagonist, Lmaj promast, S1P4 ag, S1P3 antag)
Cc1cccc(C(=O)NC(NC(=S)Nc2ccc(S(N)(=O)=O)cc2)C(Cl)(Cl)Cl)c1 (stereo not given)	Lmaj promast 54
